Experimental data: ChEMBL document CHEMBL1159367, “Antineoplastic agents. 485. Isolation and structure of cribrostatin 6, a dark blue cancer cell growth inhibitor from the marine sponge Cribrochalina sp” (2003)
Converted amounts (≈) assume the structure as drawn.

Columns and labels:
Type in all cases: functional
KM-20L2 = experiment: Growth inhibition of human KM20L2 cells
Candida albicans = experiment: Antimicrobial activity against Candida albicans ATCC 90028 by broth microdilution susceptibility assay
Streptococcus pneumoniae [1] = experiment: Antimicrobial activity against penicillin-resistant Streptococcus pneumoniae isolate by broth microdilution susceptibility assay
Summary of the method: (§1)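 Broth microdilution susceptibility testing following established reference methods. MIC was taken as the lowest compound concentration giving complete inhibition of visible growth, with wells optically clear.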

Staphylococcus aureus [2] = experiment: Antimicrobial activity against methicillin-resistant Staphylococcus aureus isolate by broth microdilution susceptibility assay; summary of the method: as §1
P388 = experiment: Growth inhibition of mouse P388 cells
NCI-H460 = experiment: Growth inhibition of human NCI-H460 cells
Cryptococcus neoformans = experiment: Antimicrobial activity against Cryptococcus neoformans ATCC 90112 by broth microdilution susceptibility assay
Enterobacter cloacae = experiment: Antimicrobial activity against Enterobacter cloacae ATCC 13047 by broth microdilution susceptibility assay
Enterococcus faecalis [3] = experiment: Antimicrobial activity against Enterococcus faecalis ATCC 29212 isolate by broth microdilution susceptibility assay; summary of the method: as §1
DU-145 = experiment: Growth inhibition of human DU145 cells
Neisseria gonorrhoeae = experiment: Antimicrobial activity against Neisseria gonorrhoeae ATCC 49226 by broth microdilution susceptibility assay
[4] = tested on: Stenotrophomonas maltophilia; experiment: Antimicrobial activity against Stenotrophomonas maltophilia ATCC 13637 by broth microdilution susceptibility assay
Micrococcus luteus = experiment: Antimicrobial activity against Micrococcus luteus Presque Isle 456 by broth microdilution susceptibility assay
Bacillus subtilis = experiment: Antimicrobial activity against Bacillus subtilis isolate by broth microdilution susceptibility assay
Staphylococcus aureus [5] = experiment: Antimicrobial activity against Staphylococcus aureus ATCC 29213 by broth microdilution susceptibility assay; summary of the method: as §1
Enterococcus faecalis [6] = experiment: Antimicrobial activity against vancomycin-resistant Enterococcus faecalis isolate by broth microdilution susceptibility assay; summary of the method: as §1
Streptococcus pneumoniae [7] = experiment: Antimicrobial activity against Streptococcus pneumoniae ATCC 6303 by broth microdilution susceptibility assay
BXPC-3 = experiment: Growth inhibition of human BxPC3 cells
SF-268 = experiment: Growth inhibition of human SF268 cells
MCF7 = experiment: Growth inhibition of human MCF7 cells
Escherichia coli = experiment: Antimicrobial activity against Escherichia coli ATCC 25922 by broth microdilution susceptibility assay
Streptococcus = experiment: Antimicrobial activity against Streptococcus isolate by broth microdilution susceptibility assay
Streptococcus pneumoniae [8] = experiment: Antimicrobial activity against Streptococcus pneumoniae isolate by broth microdilution susceptibility assay

## CCOC1=C(C)C(=O)c2ccn3c(C)ncc3c2C1=O [CRIBROSTATIN 6]
KM-20L2
  GI50: > 1 µg/mL
Candida albicans
  MIC: 64 µg/mL (≈ 237 µM)
Streptococcus pneumoniae [1]
  MIC: 2 µg/mL (≈ 7.4 µM)
Staphylococcus aureus [2]
  MIC: 16 µg/mL (≈ 59.2 µM)
P388
  GI50: 0.29 µg/mL (≈ 1.07 µM)
P388; read-out: ED50 (the source's name)
  EC50: 0.3 µg/mL (≈ 1.11 µM)
NCI-H460
  GI50: > 1 µg/mL
Cryptococcus neoformans
  MIC: 2 µg/mL (≈ 7.4 µM)
Enterobacter cloacae
  MIC: > 64 µg/mL
Enterococcus faecalis [3]
  MIC: 32 µg/mL (≈ 118 µM)
DU-145
  GI50: 0.38 µg/mL (≈ 1.41 µM)
Neisseria gonorrhoeae
  MIC: 0.0625 µg/mL (≈ 0.231 µM)
[4]
  MIC: > 64 µg/mL
Micrococcus luteus
  MIC: 16 µg/mL (≈ 59.2 µM)
Bacillus subtilis
  MIC: 2 µg/mL (≈ 7.4 µM)
Staphylococcus aureus [5]
  MIC: 16 µg/mL (≈ 59.2 µM)
Enterococcus faecalis [6]
  MIC: 32 µg/mL (≈ 118 µM)
Streptococcus pneumoniae [7]
  MIC: 0.5 µg/mL (≈ 1.85 µM)
BXPC-3
  GI50: > 1 µg/mL
SF-268
  GI50: 0.24 µg/mL (≈ 0.888 µM)
MCF7
  GI50: 0.21 µg/mL (≈ 0.777 µM)
Escherichia coli
  MIC: > 64 µg/mL
Streptococcus
  MIC: 16 µg/mL (≈ 59.2 µM)
Streptococcus pneumoniae [8]
  MIC: 1 µg/mL (≈ 3.7 µM)
